Assay results published in PMC7511286 (European Journal of Drug Metabolism and Pharmacokinetics, 2020).
Entries after “also recorded” stand apart in the source; their conditions may differ. Marks after values point to notes of the source that are not given here.

Experiments:
Assay type in all cases: in vivo, human
[1] = Preliminary two-compartment population pharmacokinetic model on SAD and MAD data
Outline: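 A two-compartment model with first-order absorption, inter-compartmental transfer and elimination was fitted to plasma concentrations. Data were fasted single-dose and multiple-dose only; fed and pre-dosing data were excluded and MAD outliers kept. Parameters were ka, V1/F, V2/F, CL/F and Q/F, with k10, k12 and k21 derived from clearance/volume. Values below LLOQ (0.1 μg/ml) were left-censored. No covariate testing.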

[2] = SAD study: safety and tolerability
Outline: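 Healthy males aged 18–55 took oral tablets. Treatment-emergent AEs were recorded by clinical evaluation. Vital signs (blood pressure, pulse), 12-lead and Holter ECG, physical examination, and urine and plasma laboratory tests were also assessed. AEs of special interest were hematuria and retroperitoneal colicky pain with suspected or confirmed nephrolithiasis. Subjects were hospitalized around dosing.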

[3] = SAD study: single ascending oral dose pharmacokinetics; conditions: for CL/F: geometric mean (geometric %CV)
Outline: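 Healthy males (n = 6 per group) took oral tablets either fasted (10 h overnight fast, continued 4 h) or 30 min after starting a standardized breakfast. Periods were separated by at least 14 days of washout. Plasma was sampled pre-dose to 168 h; urine was collected 24 h pre-dose and 24 h post-dose. LC-MS/MS used ESI−, LLOQ 0.1 μg/ml. CL/F = dose/AUC0–∞; Vz/F = CL/F/λz; values are geometric means.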

[4] = MAD study: multiple ascending oral dose pharmacokinetics
Outline: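 Healthy males took oral tablets once daily for 14 days after an overnight fast of at least 8 h, continued 1 h on profile days. Plasma was sampled 0.5–24 h after the day 0 dose, as troughs, and 0.5–72 h after the day 13 dose. LC-MS/MS used ESI−, LLOQ 0.1 μg/ml. AUC was by linear-log trapezoid. CL/F = dose/AUC0–24; RAAUC = AUC0–24 (day 13–14)/AUC0–24 (day 0–1).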

[5] = base model, inter-individual variability
[6] = single oral 10 mg, fed vs fasted
[7] = Day 13, 30 mg once daily, n = 12, geometric mean (geometric %CV)
[8] = Day 13, 40 mg once daily, n = 12, geometric mean (geometric %CV)
[9] = Day 13, 50 mg once daily not pre-dosed, n = 8, geometric mean (geometric %CV)
[10] = Day 13, 50 mg once daily pre-dosed, n = 8, geometric mean (geometric %CV)
[11] = Day 13–14 / Day 0–1, 30 mg once daily, n = 12, geometric mean (geometric %CV)

COc1cccc(-c2ccc(NC(=O)C3=C(C(=O)O)CCC3)c(F)c2)c1 [IMU-838, vidofludimus calcium]
Correlation coefficient IIV CL/F and IIV V1/F ([1]; base model): 0.387 | Exponential residual error ([1]; base model): 41.6 %CV | V1/F (volume in central compartment), population estimate ([1]; base model): 2.98 L | V2/F (volume in peripheral compartment), population estimate ([1]; base model): 6.31 L | ka (absorption rate), population estimate ([1]; base model): 0.15 h⁻¹ | CL/F (apparent total clearance), population estimate ([1]; base model, fasted SAD and MAD data without pre-dosing): 4.47 mL/min | k12 (inter-compartmental rate constant) ([1]; base model, derived, Eq. 2): 0.124 h⁻¹ | k21 (inter-compartmental rate constant) ([1]; base model, derived, Eq. 3): 0.0584 h⁻¹ | IIV on CL/F [1, 5]: 20.8 %CV | IIV on V1/F [1, 5]: 49.4 %CV | half-life ([1]; human, plasma, oral): 2.76 h | half-life ([1]; male, human, plasma, oral): 33.1 h | k el ([1]; male, human, plasma, oral): 2.5e-05 s⁻¹ | TEAE Flatulence: subjects having the event ([2]; 10 mg fasted, n = 6): 1 (16.7) N (%) | TEAE Headache: subjects having the event ([2]; 10 mg fasted, n = 6): 1 (16.7) N (%) | TEAE Micturition urgency: number of events ([2]; 10 mg fasted, n = 6): 1 | TEAE Micturition urgency: subjects having the event ([2]; 10 mg fasted, n = 6): 1 (16.7) N (%) | TEAE Viral upper respiratory tract infection: number of events ([2]; 10 mg fasted, n = 6): 2 | TEAE Viral upper respiratory tract infection: subjects having the event ([2]; 10 mg fasted, n = 6): 2 (33.3) N (%) | TEAEs Total: number of events ([2]; 10 mg fasted, n = 6): 5 | TEAEs Total: subjects having the event ([2]; 10 mg fasted, n = 6): 3 (50.0) N (%) | TEAE Epistaxis: subjects having the event ([2]; 10 mg fed, n = 6): 1 (16.7) N (%) | TEAEs Total: number of events ([2]; 10 mg fed, n = 6): 1 | TEAEs Total: subjects having the event ([2]; 10 mg fed, n = 6): 1 (16.7) N (%) | TEAE Headache: subjects having the event ([2]; 20 mg fasted, n = 6): 1 (16.7) N (%) | TEAEs Total: number of events ([2]; 20 mg fasted, n = 6): 1 | TEAEs Total: subjects having the event ([2]; 20 mg fasted, n = 6): 1 (16.7) N (%) | TEAE Opiates positive: number of events ([2]; 30 mg fasted, n = 6): 1 | TEAE Opiates positive: subjects having the event ([2]; 30 mg fasted, n = 6): 1 (16.7) N (%) | TEAEs Total: number of events ([2]; 30 mg fasted, n = 6): 1 | TEAEs Total: subjects having the event ([2]; 30 mg fasted, n = 6): 1 (16.7) N (%) | TEAE Rhinitis: subjects having the event ([2]; 40 mg fasted, n = 5): 1 (20.0) N (%) | TEAEs Total: number of events ([2]; 40 mg fasted, n = 5): 1 | TEAEs Total: subjects having the event ([2]; 40 mg fasted, n = 5): 1 (20.0) N (%) | AEs of special interest (hematuria, retroperitoneal colicky pain) ([2]; all single doses): no AEs of special interest were observed | total number of TEAEs ([2]; all single doses, 12 subjects): nine | tolerability ([2]; single oral doses 10–40 mg): well tolerated | accumulation ratio regarding exposure expected following multiple daily dosing ([3]; based on single-dose pharmacokinetics): ~2 | urine samples with concentration below the LLOQ ([3]; single oral 10 mg): all samples | effect of food on pharmacokinetics ([3]; single oral 10 mg, fasted vs fed): Food did not impact the pharmacokinetics; also recorded: no detrimental effect of food intake | CL/F ([3]; single oral 10 mg, fasted, n = 6): 4.064 (15.9) ml/min | blood exposure higher after fed administration compared with fasted [3, 6]: about 32% | geometric mean Cmax higher after fed compared with fasted [3, 6]: about 23% | CL/F ([3]; single oral 10 mg, fed, n = 6): 3.090 (25.5) ml/min | urine samples with concentration below the LLOQ ([3]; single oral 20 mg): four of six samples | CL/F ([3]; single oral 20 mg, fasted, n = 6): 4.218 (17.2) ml/min | CL/F ([3]; single oral 30 mg, fasted, n = 6): 3.633 (29.3) ml/min | CL/F ([3]; single oral 40 mg, fasted, n = 5): 3.480 (21) ml/min | dose dependence of plasma pharmacokinetics ([3]; single oral 10 to 40 mg, fasted): dose-linear | fraction of administered dose excreted in urine during single 24 h period ([3]; single oral 30 and 40 mg): more than 1% | Cmax ([4]; Day 0, 30 mg, n = 12, geometric mean (geometric %CV)): 3.979 (39.5) μg/ml | Cmax ([4]; Day 0, 40 mg, n = 12, geometric mean (geometric %CV)): 5.805 (32.3) μg/ml | Cmax ([4]; Day 0, 50 mg not pre-dosed, n = 8, geometric mean (geometric %CV)): 5.016 (51.1) μg/ml | AUC0–t [4, 7]: 188.554 (30.3) μg·h/ml | CL/F [4, 7]: 4.985 (25.0) ml/min | Cmax [4, 7]: 6.543 (25.8) μg/ml | AUC0–t [4, 8]: 284.959 (25.3) μg·h/ml | CL/F [4, 8]: 4.201 (22.6) ml/min | Cmax [4, 8]: 10.911 (20.2) μg/ml | CL/F ([4]; Day 13, 50 mg once daily all, n = 16, geometric mean (geometric %CV)): 5.008 (20.9) ml/min | AUC0–t [4, 9]: 310.301 (32.7) μg·h/ml | CL/F [4, 9]: 4.982 (27.3) ml/min | Cmax [4, 9]: 10.841 (21.5) μg/ml | AUC0–t [4, 10]: 304.154 (16.1) μg·h/ml | CL/F [4, 10]: 5.034 (14.1) ml/min | Cmax [4, 10]: 10.725 (20.1) μg/ml | RAAUC (accumulation ratio for AUC0–24) [4, 11]: 1.958 (24.4) | RACmax (accumulation ratio for Cmax) [4, 11]: 1.644 (37.6) | RAAUC (accumulation ratio for AUC0–24) ([4]; Day 13–14 / Day 0–1, 40 mg once daily, n = 9, geometric mean, geometric %CV 23.1): 2.077^e (23.1) | RACmax (accumulation ratio for Cmax) ([4]; Day 13–14 / Day 0–1, 40 mg once daily, n = 12, geometric mean (geometric %CV)): 1.880 (30.1) | AUC(0-t) ([4]; male, human, plasma, oral, 30 mg, AUC0–24, Day 0, 30 mg, n = 12, geometric mean (geometric %CV)): 51200 ng·h/mL | AUC(0-t) ([4]; male, human, plasma, oral, 30 mg, AUC0–t, geometric mean, Day 0, 30 mg): 51100 ng·h/mL | Cmax ([4]; male, human, plasma, oral, 30 mg, Cmax, Day 0, 30 mg, n = 12, geometric mean (geometric %CV)): 3980 ng/mL | Tmax ([4]; male, human, plasma, oral, 30 mg, tmax, Day 0, 30 mg, n = 12, median (minimum–maximum)): 3 h | AUC(0-t) ([4]; male, human, plasma, oral, 40 mg, AUC0–t, geometric mean, Day 0, 40 mg): 71700 ng·h/mL | Cmax ([4]; male, human, plasma, oral, 40 mg, Cmax, Day 0, 40 mg, n = 12, geometric mean (geometric %CV)): 5810 ng/mL | Tmax ([4]; male, human, plasma, oral, 40 mg, tmax, Day 0, 40 mg, n = 12, median (minimum–maximum)): 3 h | AUC(0-t) ([4]; male, human, plasma, oral, 50 mg, AUC0–24, Day 0, 50 mg not pre-dosed, n = 8, geometric mean (geometric %CV)): 67100 ng·h/mL | AUC(0-t) ([4]; male, human, plasma, oral, 50 mg, AUC0–t, geometric mean, Day 0, 50 mg not pre-dosed): 66700 ng·h/mL | Cmax ([4]; male, human, plasma, oral, 50 mg, Cmax, Day 0, 50 mg all, n = 16, geometric mean (geometric %CV)): 6040 ng/mL | Cmax ([4]; male, human, plasma, oral, 50 mg, Cmax, Day 0, 50 mg not pre-dosed, n = 8, geometric mean (geometric %CV)): 5020 ng/mL | Cmax ([4]; male, human, plasma, oral, 50 mg, Cmax, Day 0, 50 mg pre-dosed, n = 8, geometric mean (geometric %CV)): 7260 ng/mL | Tmax ([4]; male, human, plasma, oral, 50 mg, tmax, Day 0, 50 mg all, n = 16, median (minimum–maximum)): 2 h | Tmax ([4]; male, human, plasma, oral, 50 mg, tmax, Day 0, 50 mg not pre-dosed, n = 8, median (minimum–maximum)): 3 h | Tmax ([4]; male, human, plasma, oral, 50 mg, tmax, Day 0, 50 mg pre-dosed, n = 8, median (minimum–maximum)): 2 h | Tmax ([4]; male, human, plasma, oral, median tmax, range over groups, Day 0): 2 to 3 h | accumulation factor for multiple daily dosing ([4]; multiple once-daily dosing): approximately 2 | dose dependence of plasma pharmacokinetics ([4]; repeated oral 30 to 50 mg, fasted): dose-proportional
